From PubChem
SENP8 block-1 = blocks human SENP8 cleavage of Nedd8 substrate; Q96LD8; hit rate 0.64% among 360,000; recombinant SENP8, Nedd8 substrate fluorescence; inhibition, % at 20 µM; in the data active = inhibition mostly above about 40%, no sharp cut-off; inactive = mostly below about 27%
SENP7 block = blocks the human protease SENP7 | Q9BQF6 | recombinant SENP7, Z-RLRGG-aminoluciferin luminescence, 40 min | inhibition, % at 5 µM | hit rate 1.5% among 330,000 | AID 434973;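 active = inhibition above about 50% at the single test dose, limit read from the data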;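 also: plate controls were DMSO with enzyme for no effect and no enzyme buffer wells for full effect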
Target sequence (Q9BQF6 706-1050 limits assumed): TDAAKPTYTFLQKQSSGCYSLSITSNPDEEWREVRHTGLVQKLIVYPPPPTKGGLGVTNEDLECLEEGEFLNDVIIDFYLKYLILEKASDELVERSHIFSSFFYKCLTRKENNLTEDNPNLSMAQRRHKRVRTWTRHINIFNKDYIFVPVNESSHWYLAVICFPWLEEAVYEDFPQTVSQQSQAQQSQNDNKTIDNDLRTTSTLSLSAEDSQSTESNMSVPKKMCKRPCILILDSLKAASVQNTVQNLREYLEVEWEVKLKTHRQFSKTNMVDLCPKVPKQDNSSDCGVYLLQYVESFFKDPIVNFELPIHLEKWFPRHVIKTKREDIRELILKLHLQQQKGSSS
SENP1 FRET inh = blocks the human SENP1 SUMO protease catalytic domain; Q9P0U3; recombinant SENP1 catalytic domain, CyPet-SUMO1-YPet FRET cleavage; inhibition, % at 10 µM; hit rate 0.21% among 360,000; AID 624204;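 active = inhibition at least 30% at 10 µM, raw YFP signal under a set limit, fluorescence ratio 0.5 to 1.5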;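 also: 0% = enzyme with DMSO and 100% = no enzyme wells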
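material = recombinant human SENP1 catalytic domain, His6-tagged | quantity = 20 pM enzyme | reagent = 25 nM SUMO1 FRET substrate | compound dosing = 10 µM single point, 0.5% DMSO | timing = 50 min enzyme reaction, room temperature, light-protected | detection = FRET, CFP and YFP emission | control set = no-enzyme low, enzyme-DMSO high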
SENP8 block-2 = inhibitors of human SENP8 protease; inhibition, % at 10 µM; purified SENP8, Z-RLRGG-aminoluciferin cleavage, luminescence; Q96LD8; hit rate 1.2% among 330,000; in the data active = inhibition above about 50%
SENP6 block = inhibitors of human SENP6 protease. Recombinant SENP6 catalytic domain, aminoluciferin luminescence. Q9GZR1. AID 2599. hit rate 1.8% among 330,000. inhibition, % at 10 µM;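 active = inhibition above about 50% at the single tested dose, limit read from the data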;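 also: plate controls were DMSO wells with enzyme for no effect and DMSO wells lacking enzyme for full effect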
SENP8 confirm = confirmation of human SENP8 protease inhibitors; shares compounds with SENP7 block; Recombinant SENP8, Z-RLRGG-aminoluciferin luminescence, 60 min; inhibition, % at 12.5 µM; hit rate 40% among 6,200; AID 488912;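 active = mean inhibition across replicates above about 50%, limit read from the data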
SENP6 conf = human SENP6 inhibition, confirmed; recombinant SENP6, Z-RLRGG-aminoluciferin luminescence; hit rate 58% among 6,200; inhibition, % at 12.5 µM; AID 488915; shares compounds with SENP7 block
SENP7 conf = human SENP7 inhibition, confirmed; shares compounds with SENP7 block; recombinant SENP7, Z-RLRGG-aminoluciferin luminescence, 40 min; inhibition, % at 12.5 µM; hit rate 69% among 6,200
Casp3 select = inhibits human caspase-3 in SENP selectivity test. shares compounds with SENP7 block. purified caspase-3, Z-DEVD-aminoluciferin luminescence, 60 min. inhibition, % at 12.5 µM. hit rate 60% among 6,200. AID 488918;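 active = mean inhibition above about 50%, limit read from the data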;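 also: plate controls were enzyme with DMSO for no effect and wells without caspase-3 for full effect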
Target sequence (P42574 28-227 limits assumed): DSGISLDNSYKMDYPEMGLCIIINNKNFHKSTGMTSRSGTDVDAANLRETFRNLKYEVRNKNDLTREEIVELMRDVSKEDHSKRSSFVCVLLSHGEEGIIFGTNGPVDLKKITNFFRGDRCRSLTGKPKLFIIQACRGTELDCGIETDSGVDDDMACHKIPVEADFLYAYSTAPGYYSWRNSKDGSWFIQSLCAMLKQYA
SENP luc ctr = counter-screen for SENP inhibitors: luminescence interference | shares compounds with SENP7 block | Pre-incubated SENP8/Z-RLRGG-aminoluciferin, luciferase luminescence interference | inhibition, % at 12.5 µM | hit rate 39% among 6,200 | AID 488919;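 active = mean inhibition above about 50% when retested at one dose, limit read from the data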;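 also: plate controls were DMSO wells with completed reaction for no effect and substrate without enzyme for full effect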
An asterisk follows results filed as active; / = no result given. Hits are enriched below; roughly 2.5% of the tested compounds scored in any of these assays.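 The calls were made as follows, unless noted: active = mean inhibition above about 50% in the one-dose retest (limit read from the data); inactive = the rest.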

SMILES	SENP8 block-1	SENP7 block	SENP1 FRET inh	SENP8 block-2	SENP6 block	SENP8 confirm	SENP6 conf	SENP7 conf	Casp3 select	SENP luc ctr
Cc1nc2[nH]c(=O)n(O)c(=O)c2s1	4.2	/	-0.7	/	/	/	/	/	/	/
CN(C)c1ccc(C(=O)/C=C/c2ccc(Br)cc2)cc1	19.1	-3.3	29.7	27.1	-1.6	/	/	/	/	/
COCCNC(=O)c1c(N)n(-c2ccccc2)c2nc3ccccc3nc12	-258.3	0.3	-21.7	39.4	61.6*	9.6	16.4	7.9	1.9	2.7
Cc1cnc(NC(=O)c2cc3c(s2)CCCC3)s1	-85.8	84.6*	0.9	80.8*	88.4*	88.5*	88.0*	97.3*	78.9*	55.7*
Cc1cc(C(=O)Nc2ccc(C(=O)O)cc2)c(C)o1	6.9	73.7*	-0.4	68.4*	80.4*	-6.0	61.3*	87.7*	91.3*	65.0*
COc1cc(NCCCC(C)N)c2ncccc2c1 (stereo not given)	57.0*	/	-5.0	/	/	/	/	/	/	/
Cc1ccc(C(=O)Nc2cccc3cccnc23)cc1Br	4.2	55.3*	-1.9	-5.2	4.1	-2.4	1.5	8.7	23.4	11.6
Cc1ccsc1/C=N/n1cnc2sc(C)c(C)c2c1=O	20.9	45.6	0.7	42.6	70.4*	23.0	19.8	21.7	28.6	8.3
COc1cccc(N2CCN(c3ccc([N+](=O)[O-])cn3)CC2)c1	31.4	-4.3	-1.6	-5.4	-1.4	/	/	/	/	/
CCOC(=O)c1cnc(-c2ccccc2)nc1N	10.1	50.6*	1.1	23.8	69.2*	53.2*	54.1*	81.2*	69.9*	51.9*
Cc1ccc(-c2nc3c4ccccc4ccn3c2Cc2ccsc2)cc1	-217.4	/	-10.5	/	/	/	/	/	/	/
CCCCN1C2CCCC1CC(NC(=O)c1ccccc1Cl)C2 (stereo not given)	22.1	82.6*	3.0	-7.0	-12.5	-7.7	-2.6	-5.5	-2.7	-5.0
Cn1c(/C=C/c2ccccc2[N+](=O)[O-])nc2ccccc2c1=O	8.0	-1.6	0.0	-4.3	-9.7	/	/	/	/	/
CCc1cc(CNC(=O)C2CCC(=O)N(Cc3ccccc3F)C2)on1 (stereo not given)	7.1	/	2.6	/	/	/	/	/	/	/
N/C(=N\OC(=O)C1CCCCC1)c1ccccn1	14.8	68.1*	1.6	45.5	67.0*	61.2*	59.5*	87.3*	89.1*	67.2*
O=C(c1cccc(N2C(=O)C3C4C=CC(C4)C3C2=O)c1)N1CCN(c2ccccc2Cl)CC1 (stereo not given)	16.2	-2.6	2.6	1.7	1.9	/	/	/	/	/
O=C(Nc1ccc(N2CCOCC2)cc1)c1ccc(Br)o1	4.1	49.6	0.5	32.6	44.8	/	/	/	/	/
CCN(CC(=O)Nc1ccc(NC(C)=O)cc1)C(=O)CSCc1c(C)noc1C	16.0	0.3	1.3	4.5	5.8	/	/	/	/	/
Cc1ccnc(Nc2nc(-c3ccccc3)cs2)c1	14.4	85.4*	1.3	80.5*	90.4*	12.7	64.5*	84.6*	44.1	-4.2
COc1cc(C(=O)OCC(=O)N2CC(C)OC(C)C2)cc(OC)c1OC (stereo not given)	16.0	-9.8	-0.1	-3.7	-8.5	/	/	/	/	/
Clc1ccc(-c2nc(-c3cnccn3)no2)cc1	16.3	97.7*	3.0	90.1*	95.6*	90.3*	92.6*	101.1*	96.8*	56.2*
CN(C(=O)c1cccc(NC(=O)Cc2ccc(NC(=O)C3CCCN(C(=O)C4CCC4)C3)cc2)c1)C1CCC1 (stereo not given)	2.6	/	1.3	/	/	/	/	/	/	/
COc1ccc(C2CC(=O)c3cnc(N4CCc5ccccc54)nc3C2)cc1OC (stereo not given)	/	11.5	/	-4.4	-9.2	/	/	/	/	/
Cc1ccc(-c2nnc(COC(=O)c3cccs3)o2)cc1	-2.5	72.4*	-0.2	71.4*	77.6*	79.6*	77.6*	94.1*	77.7*	68.9*
COC(=O)Nc1nnc(-c2ccc(OC)cc2)s1	-328.6	75.4*	-2.3	48.6	67.9*	50.3*	55.2*	84.9*	84.8*	51.7*
SMILES	SENP8 block-1	SENP7 block	SENP1 FRET inh	SENP8 block-2	SENP6 block	SENP8 confirm	SENP6 conf	SENP7 conf	Casp3 select	SENP luc ctr
Cc1cccnc1Nc1nc(-c2ccccc2)cs1	-6.5	97.2*	-1.8	92.3*	96.9*	-0.4	96.4*	101.6*	81.8*	73.9*
CN1CCN(c2ccc(S(=O)(=O)N3CCOCC3)cc2NC(=O)Cc2ccccc2F)CC1	8.1	6.8	3.5	2.0	-3.0	/	/	/	/	/
CCOc1cc(Br)c(Br)c(C=Nc2ccc(NC(C)=O)cc2)c1O	17.5	-1.0	41.2*	0.6	-10.6	/	/	/	/	/
O=C(Nc1sc2c(c1C(=O)O)CCCCC2)c1ccccc1	-100.1	83.0*	0.0	94.8*	99.5*	97.3*	99.8*	103.4*	97.7*	98.5*
CCc1ccccc1NC(=O)N1CCc2ccccc21	17.1	-0.5	2.2	-2.6	-19.5	/	/	/	/	/
O=C1C(=C(c2ccccc2)N2CCOCC2)Cc2ccccc21	7.4	/	2.4	/	/	/	/	/	/	/
O=C(Nc1ccc(F)cc1)c1cc2ccccc2o1	18.9	85.8*	2.9	75.9*	85.5*	80.5*	82.1*	97.1*	86.5*	63.7*
O=S1(=O)C[C@@H](O)[C@@H](Nc2ccccc2)C1	22.9	7.0	-0.6	3.4	-1.3	/	/	/	/	/
O=C(COC(=O)CNC(=O)c1ccc(Br)o1)Nc1ccc2c(c1)OCCO2	12.8	-1.5	1.3	-3.3	-6.8	/	/	/	/	/
COc1ccc(OCC(O)COc2ccc(C(=O)O)cc2)cc1 (stereo not given)	16.4	2.2	-0.6	0.0	-3.6	/	/	/	/	/
O=C(O)c1cccc(NC(=O)c2cccc(S(=O)(=O)N3CCCCC3)c2)c1	9.3	78.3*	2.9	64.2*	76.8*	79.0*	77.0*	93.6*	42.4	65.9*
Nc1ccc(-c2nc3ccc(N)cc3[nH]2)cc1	-420.6	13.0	-9.7	-3.0	17.8	/	/	/	/	/
C=CCn1c2ccccc2c(=O)c2cc(C#CC3(O)CCCCC3)ccc21	-454.0	43.1	-32.0	70.9*	75.8*	8.9	78.7*	93.1*	59.9*	-3.5
N/C(=N\OC(=O)c1ccc(Cl)cc1Cl)c1ccccc1	17.8	98.9*	0.3	93.5*	100.8*	98.1*	99.2*	103.1*	97.9*	97.6*
Cc1coc2c(C)c3oc(=O)c(CCC(=O)N(C)CC(=O)O)c(C)c3cc12	-193.5	-5.7	-3.4	4.5	-20.7	/	/	/	/	/
Cc1cnc(C(=O)OCC(=O)Nc2ccc(Br)c(C)c2)cn1	-2.9	2.7	-0.7	-3.6	-6.3	/	/	/	/	/
CCOc1cccc(C(c2c(C)n(C)n(-c3ccccc3)c2=O)c2c(C)n(C)n(-c3ccccc3)c2=O)c1OC	15.4	-3.9	-1.4	-0.8	-28.6	/	/	/	/	/
